Compound activity: PubChem, several laboratories
Only some compounds are listed: those with a hit (about 0.91% of all), similar ones and a draw of the others.
Tb hexokinase = blocks Trypanosoma brucei hexokinase 1 activity; hit rate 0.11% among 220,000; AID 1430; recombinant TbHK1, G6PDH-coupled NADH A340; inhibition, % at 10 µM;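 active means inhibition of 50% or more in the single-dose primary screen; inactive means inhibition below 50%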
Redox H2O2 prof = compounds producing H2O2 with reducing agent – biochemical, NIH compound library profiling, artefact control for MLSCN library redox annotation, primary screen; DTT-dependent redox cycling H2O2, phenol red/HRP absorbance; 100% = 100 µM peroxide control, 0% = buffer; activation, % at 10 µM; hit rate 0.03% among 200,000; AID 878;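 active means activation of at least 50% relative to the plate's high and low controls in the primary single-dose screen; inactive means activation below 50%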;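 further: compound incubated with DTT at 0.8 mM final as the reducing agent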
p97 ATPase inh = inhibitors of human p97 ATPase | P55072 | recombinant p97 ATPase, Kinase-Glo ATP luminescence, 3 h | inhibition, % at 8 µM | hit rate 0.42% among 220,000; in the data active means inhibition above about 15%
PMI act = increases human mannose-6-phosphate isomerase activity; purified human PMI, coupled resazurin fluorescence, 20 min; stronger effect = higher value; 1 = vehicle control, 0 substrate-free wells; P34949; hit rate 0.005% among 190,000; activation factor at 20 µM;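 active means activation factor of 2 or more at 20 µM, relative to plate controls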
PMI act satM6P = PMI (human) activation, high substrate; coupled PMI enzyme assay, resazurin fluorescence, 20 min; stronger effect = higher value; 1 = untreated enzyme, 0 = substrate-free blank; activation factor at 20 µM; hit rate 0.34% among 190,000; AID 1216;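 active means activation factor of 2 or more at 20 µM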
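Test system: human phosphomannose isomerase with PGI, G6PDH, diaphorase coupling enzymes; amount: 15 ng/mL PMI; incubation: enzyme reaction with compound 20 min at room temperature; technique: resorufin fluorescence (Ex 544/Em 590 nm) from resazurin via diaphorase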
G6PDH counter = inhibits Leuconostoc G6PDH, flagging false hits in G6PDH-based assays; Purified L. mesenteroides G6PDH, diaphorase/resazurin coupled fluorescence, 45 min; hit rate 0.12% among 200,000; inhibition, % at 5 µM; AID 1020; in the data active means inhibition above about 50%
p97 confirm = human p97 ATPase inhibition, confirmation. inhibition, % at 8 µM. shares compounds with p97 ATPase inh. recombinant p97 ATPase, Kinase-Glo ATP luminescence. hit rate 44% among 760;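 active means percent inhibition of p97 ATPase above a set limit, the primary screen's mean plus 3 SD, cut at about 15% in these data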
Hits are given with their value; i = inactive; nt = no result shown.

SMILES	Tb hexokinase	Redox H2O2 prof	p97 ATPase inh	PMI act	PMI act satM6P	G6PDH counter	p97 confirm
COc1ccc(CCn2c3c(c(=O)[nH]c2=O)C(NC(=O)c2cccs2)(C(F)(F)F)C(=O)N3)cc1OC (stereo not given)	i	i	27.3	i	i	i	i
CC(C)N(CC(N)=O)C(=O)Cc1coc2cc3c(cc12)CCC3	i	i	26	i	i	i	i
C=CC(=O)N=c1sc2ccccc2n1-c1ccccc1	i	i	17.5	i	i	i	16.7
Oc1ccccc1Nc1nc(NCc2ccccc2)c2ccccc2n1	i	i	26	i	i	i	31
Cc1[nH]c2ccccc2c1C(=O)CCl	i	i	36	i	i	i	37
Cc1ccc(S(=O)(=O)N(C)C)cc1NC(=O)CN1C(=O)NC2(CCCc3ccccc32)C1=O (stereo not given)	i	i	i	i	i	i	nt
CCC(C)(C)C1CCC2(CC1)NC(=S)N(c1ccccc1)N2 (stereo not given)	i	nt	i	nt	nt	nt	nt
CCOc1ccc(N2CC(C(=O)Nc3c(C)n(C)n(-c4ccccc4)c3=O)CC2=O)cc1 (stereo not given)	i	i	i	i	i	i	nt
O=C(Nc1ccc(Oc2ncnc3cc(Cl)ccc23)nc1)c1cccs1	i	nt	i	nt	nt	nt	nt
Cn1c(=O)n(C)c2cc(S(=O)(=O)N3CCOCC3)ccc21	i	i	i	i	i	i	nt
COc1ccc(Nc2nc(-c3ccccc3)nc3ccccc23)cc1S(=O)(=O)N1CCOCC1	i	nt	16.1	nt	nt	nt	i
COc1ccc(CCn2c(N)c(C(=O)NCc3ccco3)c3nc4ccccc4nc32)cc1OC	i	i	i	i	i	i	nt
O=C(Cn1c(-c2ccccc2)noc1=O)Nc1ccc(N2CCCCCC2)cc1	i	i	16	i	i	i	i
Cc1ccccc1Oc1nc2c(C)cccn2c(=O)c1/C=C(\C#N)C(=O)NC1CCS(=O)(=O)C1 (stereo not given)	i	nt	15	nt	nt	nt	i
COC(=O)c1ccccc1NC(=S)NC(=O)c1ccccc1	i	i	25.6	i	i	i	21.1
CC1CCc2nc(NC(=O)Nc3ccc4c(c3)OCO4)sc2C1 (stereo not given)	i	i	i	i	i	i	nt
O=[N+]([O-])c1cccc(/C=N/n2c(-c3cccnc3)n[nH]c2=S)c1	i	i	i	i	i	i	nt
COC(=O)c1ccccc1NC(=S)NC(=O)c1ccccc1C	i	i	36.0	i	i	i	38.7
CCOC(=O)C1=C(c2ccccc2)NC(N)=NC1c1ccc(OCc2ccc(Cl)cc2)c(OC)c1 (stereo not given)	i	nt	20	nt	nt	nt	28
O=C(C#Cc1cccc([N+](=O)[O-])c1)c1ccccc1	i	i	21	i	i	i	25
CCN(C(=O)COC(=O)c1nn(-c2ccccc2)c(=O)c2ccccc12)C1CCS(=O)(=O)C1 (stereo not given)	i	nt	i	nt	nt	nt	nt
Cc1ccc(S(=O)(=O)CCC(=O)OCC(=O)c2c(C)[nH]c3ccccc23)cc1	i	i	20	i	i	i	i
COc1ccc(NC(=O)c2cc(SC)ccc2Cl)cc1	i	i	15.7	i	i	i	i
CC(C)(C)NC(=S)NCc1ccncc1	i	i	i	i	i	i	nt
CC1CC(C)(C)NC(=S)N1CCCC(=O)Nc1ccc2c(c1)OCCO2 (stereo not given)	i	i	i	i	i	i	nt
CCOC(=O)C1=C(c2ccccc2)NC(=O)NC1c1cc(Cl)c(O)c(OC)c1 (stereo not given)	i	i	i	i	i	i	nt
Cc1cc(=O)n2[nH]c(-c3ccsc3-n3c(C)ccc3C)cc2n1	i	nt	23.2	nt	nt	nt	i
CCOC(=O)C1(C)/C(=N/Nc2ccc(S(N)(=O)=O)cc2)C(=O)C(=O)N1c1ccccc1 (stereo not given)	i	i	i	i	i	i	nt
COc1ccc(OC)c(-c2cc(C(=O)NCc3ccc(Cl)cc3)no2)c1	i	i	i	i	i	i	nt
CCOC(=O)C1=C(C)N(C)C(=S)NC1c1ccc(Cl)cc1Cl (stereo not given)	i	i	i	i	i	i	nt
